Converted amounts (≈) assume the structure as drawn. The source made the active and inactive calls. No cut-off for these calls is given here.
How the values were obtained:
Pichia kudriavzevii [1] = test: Antifungal activity against Candida krusei ATCC 6258 after 48 hrs; format: functional; conditions: ATCC 6258, 48 h
Outline: (§1)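 MIC is the lowest concentration with no detectable growth. MFC: 5 μL from each clear well moved to agar at 35°C, 48 h for Candida spp. and A. fumigatus, 72 h for C. neoformans; lowest concentration that kills. Values are means of three independent experiments (two for one analog).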

Aspergillus fumigatus [2] = test: Antifungal activity against Aspergillus fumigatus ATCC 90906 after 48 hrs; format: functional; conditions: ATCC 90906, 48 h; outline: as §1
Candida albicans [3] = test: Antifungal activity against Candida albicans ATCC 90028 after 48 hrs; format: functional; conditions: ATCC 90028, 48 h; outline: as §1
Nakaseomyces glabratus [4] = test: Antifungal activity against Candida glabrata ATCC 90030 after 48 hrs; format: functional; conditions: ATCC 90030, 48 h; outline: as §1
Aspergillus fumigatus [5] = test: Antifungal activity against Aspergillus fumigatus ATCC 90906 after 48 hrs by spectrophotometry; format: functional; conditions: ATCC 90906, 48 h; outline: as §1
Pichia kudriavzevii [6] = test: Antifungal activity against Candida krusei ATCC 6258 after 48 hrs by spectrophotometry; format: functional; conditions: ATCC 6258, 48 h; outline: as §1
Nakaseomyces glabratus [7] = test: Antifungal activity against Candida glabrata ATCC 90030 after 48 hrs by spectrophotometry; format: functional; conditions: ATCC 90030, 48 h; outline: as §1
Candida albicans [8] = test: Antifungal activity against Candida albicans ATCC 90028 after 48 hrs by spectrophotometry; format: functional; conditions: ATCC 90028, 48 h; outline: as §1
HepG2 = test: Cytotoxicity against human HepG2 cells after 48 hrs by neutral red; format: cell-based; conditions: HepG2, 48 h
[9] = Cytotoxicity against pig LLC-PK11 cells after 48 hrs by neutral red; format: cell-based; conditions: Sus scrofa, LLC-PK11, 48 h
Vero = test: Cytotoxicity against african green monkey Vero cells after 48 hrs by neutral red; format: cell-based; conditions: Chlorocebus sabaeus
Cryptococcus neoformans [10] = test: Antifungal activity against Cryptococcus neoformans ATCC 90113 at 20 ug/ml after 72 hrs; format: functional, organism-based
Pichia kudriavzevii [11] = test: Antifungal activity against Candida krusei ATCC 6258 at 20 ug/ml after 48 hrs; format: functional, organism-based
Aspergillus fumigatus [12] = test: Antifungal activity against Aspergillus fumigatus ATCC 90906 at 20 ug/ml after 48 hrs; format: functional, organism-based
Candida albicans [13] = test: Antifungal activity against Candida albicans ATCC 90028 at 20 ug/ml after 48 hrs; format: functional, organism-based
Aspergillus fumigatus [14] = test: Antifungal activity against Aspergillus fumigatus ATCC 90906 at 20 ug/ml after 48 hrs by spectrophotometry; format: functional, organism-based
Cryptococcus neoformans [15] = test: Antifungal activity against Cryptococcus neoformans ATCC 90113 at 20 ug/ml after 72 hrs by spectrophotometry; format: functional, organism-based
Candida albicans [16] = test: Antifungal activity against Candida albicans ATCC 90028 at 20 ug/ml after 48 hrs by spectrophotometry; format: functional, organism-based
Pichia kudriavzevii [17] = test: Antifungal activity against Candida krusei ATCC 6258 at 20 ug/ml after 48 hrs by spectrophotometry; format: functional, organism-based
Candida albicans [18] = test: Antifungal activity against Candida albicans SC5314 infected in CD-1 mouse assessed as host survival at 25 mg/kg, po administered 4, 24, 48, 72, and 96 hrs post inoculation measured up to 12 days relative to control; format: functional, organism-based; set-up: dose 25 mg/kg
Outline: (§2)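 Male CD1 mice, 6-7 weeks old, five per group, infected by tail-vein injection of 1 × 10^6 C. albicans SC5314 cells. Dosed intraperitoneally or orally at 4, 24, 48, 72 and 96 h post inoculation; PBS-treated controls. Survival followed for 12 days and compared by Log-rank test.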

Candida albicans [19] = test: Antifungal activity against Candida albicans SC5314 infected in CD-1 mouse assessed as host survival at 5 mg/kg, po administered 4, 24, 48, 72, and 96 hrs post inoculation measured up to 12 days relative to control; format: functional, organism-based; set-up: dose 5 mg/kg; outline: as §2
Candida albicans [20] = test: Antifungal activity against Candida albicans SC5314 infected in CD-1 mouse assessed as host survival at 5 mg/kg, ip administered 4, 24, 48, 72, and 96 hrs post inoculation measured up to 8 days relative to control; format: functional, organism-based; set-up: dose 5 mg/kg
Candida albicans [21] = test: Antifungal activity against Candida albicans SC5314 infected in CD-1 mouse assessed as host survival at 1 mg/kg, ip administered 4, 24, 48, 72, and 96 hrs post inoculation measured up to […] relative to control; format: functional, organism-based; set-up: dose 1 mg/kg
Cryptococcus neoformans [22] = test: Antifungal activity against Cryptococcus neoformans ATCC 90113 after 72 hrs; format: functional; conditions: ATCC 90113, 72 h; outline: as §1
Cryptococcus neoformans [23] = test: Antifungal activity against Cryptococcus neoformans ATCC 90113 after 72 hrs by spectrophotometry; format: functional; conditions: ATCC 90113, 72 h; outline: as §1
Leishmania donovani = test: Antileishmanial activity against Leishmania donovani in ip dosed mouse model of leishamniasis; format: functional

Row | Compound | MIC (Aspergillus fumigatus [5]) [µg/mL] | MIC (Pichia kudriavzevii [6]) [µg/mL] | MIC (Nakaseomyces glabratus [7]) [µg/mL] | MIC (Candida albicans [8]) [µg/mL] | MIC (Cryptococcus neoformans [23]) [µg/mL] | MFC (Pichia kudriavzevii [1]) [µg/mL] | MFC (Aspergillus fumigatus [2]) [µg/mL] | MFC (Candida albicans [3]) [µg/mL] | MFC (Nakaseomyces glabratus [4]) [µg/mL] | IC50 (HepG2) [µg/mL] | IC50 [9] [µg/mL] | IC50 (Vero) [µg/mL] | Activity (Cryptococcus neoformans [10]) | Activity (Pichia kudriavzevii [11]) | Activity (Candida albicans [13]) | Activity (Cryptococcus neoformans [15]) | Activity (Candida albicans [16]) | Activity (Pichia kudriavzevii [17]) | MFC (Cryptococcus neoformans [22]) [µg/mL] | further results
1 | C[C@@H]1[C@H](O)[C@@H](C)/C=C/C=C/C=C/C=C/C=C/C=C/C=C/[C@H](O[C@@H]2O[C@H](C)[C@@H](O)[C@H](N)[C@@H]2O)C[C@@H]2O[C@](O)(C[C@@H](O)C[C@@H](O)[C@H](O)CC[C@@H](O)C[C@@H](O)CC(=O)O[C@H]1C)C[C@H](O)[C@H]2C(=O)O [AMPHOTERICIN B] | 2.5 (≈ 2.71 µM) | 1.7 (≈ 1.84 µM) | 1.3 (≈ 1.41 µM) | 0.9 (≈ 0.974 µM) |  | 1.7 (≈ 1.84 µM) | 5 (≈ 5.41 µM) | 1 (≈ 1.08 µM) | 1.5 (≈ 1.62 µM) |  |  |  |  |  |  |  |  |  |  | 
2 | C=CC[N+](C)(C)CCOP(=O)([O-])OCCCCCCCCCCCCCCCC |  |  | 16.6 (≈ 38.3 µM) |  |  |  |  |  | 16.6 (≈ 38.3 µM) | 13.2 (≈ 30.4 µM) | 4.1 (≈ 9.46 µM) | > 25 | inactive | inactive | inactive | inactive | inactive | inactive |  | Activity (Aspergillus fumigatus [12]): inactive; Activity (Aspergillus fumigatus [14]): inactive
3 | CCCCCCCCCCCCCCCCOP(=O)([O-])OCC[N+](C)(C)Cc1ccc(Cl)cc1 | 12.5 (≈ 24.1 µM) |  | 11.2 (≈ 21.6 µM) |  |  |  | 12.5 (≈ 24.1 µM) |  | 11.2 (≈ 21.6 µM) | 21 (≈ 40.5 µM) | 3.2 (≈ 6.18 µM) | > 25 | inactive | inactive | inactive | inactive | inactive | inactive |  | 
4 | CCCCCCCCCCCCCCCCOP(=O)([O-])OCC[N+](C)(C)Cc1ccc(Br)cc1 | 20 (≈ 35.6 µM) |  | 10.8 (≈ 19.2 µM) |  |  |  | 20 (≈ 35.6 µM) |  | 10.8 (≈ 19.2 µM) | 21.3 (≈ 37.9 µM) | 5.5 (≈ 9.78 µM) | > 25 | inactive | inactive | inactive | inactive | inactive | inactive |  | 
5 | CCCCCCCCCCCCCCOP(=O)([O-])OCC[N+](C)(C)Cc1ccccc1 | 10 (≈ 21.9 µM) | 10 (≈ 21.9 µM) | 8.3 (≈ 18.2 µM) | 6.7 (≈ 14.7 µM) | 3.3 (≈ 7.24 µM) | 10 (≈ 21.9 µM) |  | 8.3 (≈ 18.2 µM) | 8.3 (≈ 18.2 µM) | > 25 | 10.8 (≈ 23.7 µM) | > 25 |  |  |  |  |  |  | 3.3 (≈ 7.24 µM) | 
6 | COc1cccc2c1C(=O)c1c(O)c3c(c(O)c1C2=O)C[C@@](O)(C(=O)CO)C[C@@H]3O[C@H]1C[C@H](N)[C@H](O)[C@H](C)O1 [DOXORUBICIN] |  |  |  |  |  |  |  |  |  | 0.9 (≈ 1.66 µM) | 0.7 (≈ 1.29 µM) | > 5 |  |  |  |  |  |  |  | 

Continued, in another order:

Row | MIC (Aspergillus fumigatus [5]) [µg/mL] | MIC (Pichia kudriavzevii [6]) [µg/mL] | MIC (Nakaseomyces glabratus [7]) [µg/mL] | MIC (Candida albicans [8]) [µg/mL] | MIC (Cryptococcus neoformans [23]) [µg/mL] | Compound | MFC (Pichia kudriavzevii [1]) [µg/mL] | MFC (Aspergillus fumigatus [2]) [µg/mL] | MFC (Candida albicans [3]) [µg/mL] | MFC (Nakaseomyces glabratus [4]) [µg/mL] | IC50 (HepG2) [µg/mL] | IC50 [9] [µg/mL] | IC50 (Vero) [µg/mL] | Activity (Cryptococcus neoformans [10]) | Activity (Pichia kudriavzevii [11]) | Activity (Candida albicans [13]) | Activity (Cryptococcus neoformans [15]) | Activity (Candida albicans [16]) | Activity (Pichia kudriavzevii [17]) | MFC (Cryptococcus neoformans [22]) [µg/mL] | further results
7 | 2.5 (≈ 5.17 µM) | 5 (≈ 10.3 µM) | 3.3 (≈ 6.82 µM) | 2.5 (≈ 5.17 µM) | 3.3 (≈ 6.82 µM) | CCCCCCCCCCCCCCCCOP(=O)([O-])OCC[N+](C)(C)Cc1ccccc1 | 15 (≈ 31 µM) | 2.5 (≈ 5.17 µM) | 2.5 (≈ 5.17 µM) | 3.3 (≈ 6.82 µM) | > 25 | 4.8 (≈ 9.92 µM) | > 25 |  |  |  |  |  |  | 3.3 (≈ 6.82 µM) | Activity (Candida albicans [18]): inactive; Activity (Candida albicans [19]): inactive; Activity (Candida albicans [20]): inactive; Activity (Candida albicans [21]): inactive
8 | 2.9 (≈ 7.12 µM) | 2.5 (≈ 6.13 µM) | 3.3 (≈ 8.1 µM) | 2.5 (≈ 6.13 µM) | 2.1 (≈ 5.15 µM) | CCCCCCCCCCCCCCCCOP(=O)([O-])OCC[N+](C)(C)C [MILTEFOSINE] | 3.3 (≈ 8.1 µM) | 9.2 (≈ 22.6 µM) | 2.5 (≈ 6.13 µM) | 4.2 (≈ 10.3 µM) | > 25 | 2.7 (≈ 6.62 µM) | > 25 |  |  |  |  |  |  | 2.1 (≈ 5.15 µM) | Activity (Candida albicans [20]): inactive; ED50 (Leishmania donovani): 7.72 mg/kg
9 |  |  | 4.2 (≈ 8.21 µM) |  |  | CCCCCCCCCCCCCCCCCCOP(=O)([O-])OCC[N+](C)(C)Cc1ccccc1 |  |  |  | 4.2 (≈ 8.21 µM) | 13 (≈ 25.4 µM) | 4.7 (≈ 9.18 µM) | > 25 | inactive | inactive | inactive | inactive | inactive | inactive |  | Activity (Aspergillus fumigatus [12]): inactive; Activity (Aspergillus fumigatus [14]): inactive
10 | 2.5 (≈ 4.9 µM) | 3.3 (≈ 6.47 µM) | 2.5 (≈ 4.9 µM) |  |  | CCCCCCCCCCCCCCCCOP(=O)([O-])OCC[N+](C)(C)C/C=C/c1ccccc1 | 3.3 (≈ 6.47 µM) | 5 (≈ 9.81 µM) |  | 3.3 (≈ 6.47 µM) | 19.6 (≈ 38.5 µM) | 2.1 (≈ 4.12 µM) | > 25 | inactive |  | inactive | inactive | inactive |  |  | 
11 | 2.5 (≈ 4.87 µM) | 2 (≈ 3.89 µM) | 2.5 (≈ 4.87 µM) | 4.2 (≈ 8.18 µM) | 4.2 (≈ 8.18 µM) | CCCCCCCCCCCCCCCCOP(=O)([O-])OCC[N+](C)(C)Cc1ccc(OC)cc1 | 3.3 (≈ 6.42 µM) | 7.5 (≈ 14.6 µM) | 4.2 (≈ 8.18 µM) | 3.3 (≈ 6.42 µM) | 12.9 (≈ 25.1 µM) | 1.9 (≈ 3.7 µM) | > 25 |  |  |  |  |  |  | 4.2 (≈ 8.18 µM) | 
12 | 2.5 (≈ 4.73 µM) | 2.5 (≈ 4.73 µM) | 2.5 (≈ 4.73 µM) | 2.5 (≈ 4.73 µM) | 2.5 (≈ 4.73 µM) | CCCCCCCCCCCCCCCCOP(=O)([O-])OCC[N+](C)(C)Cc1ccc([N+](=O)[O-])cc1 | 3.3 (≈ 6.24 µM) | 7.5 (≈ 14.2 µM) | 2.5 (≈ 4.73 µM) | 2.5 (≈ 4.73 µM) | 11.5 (≈ 21.8 µM) | 1.6 (≈ 3.03 µM) | > 25 |  |  |  |  |  |  | 2.5 (≈ 4.73 µM) | 
